Assay results taken from PMC7820547 (iScience, 2021).
Numbering of substitutions follows the chain as printed.

What was measured:
hSHMT1 [1] = biological target: T1, hSHMT1 (Homo sapiens, UniProt P34896); experiment: Differential scanning calorimetry; assay type: binding; settings: DSC, 50 μM Gly-DCA, 18 μM hSHMT1; Tm without ligand 69.6°C
T1 sequence (P34896 1-483): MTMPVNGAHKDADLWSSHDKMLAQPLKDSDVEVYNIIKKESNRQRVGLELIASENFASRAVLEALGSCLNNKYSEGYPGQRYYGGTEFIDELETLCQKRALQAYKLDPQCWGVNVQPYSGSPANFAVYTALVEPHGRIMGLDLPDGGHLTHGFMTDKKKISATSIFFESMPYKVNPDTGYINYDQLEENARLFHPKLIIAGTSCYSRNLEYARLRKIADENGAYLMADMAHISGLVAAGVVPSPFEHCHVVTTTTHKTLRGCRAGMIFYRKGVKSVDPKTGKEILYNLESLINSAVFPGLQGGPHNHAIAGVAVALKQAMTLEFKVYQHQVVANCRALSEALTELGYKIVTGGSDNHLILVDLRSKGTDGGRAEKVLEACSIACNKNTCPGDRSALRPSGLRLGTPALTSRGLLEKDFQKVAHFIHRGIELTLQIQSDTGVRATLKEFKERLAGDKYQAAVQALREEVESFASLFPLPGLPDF
Procedure, shortened: (§1)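 Recombinant His6-tagged human enzyme from E. coli BL21(DE3)pLysS, Ni-NTA then gel filtration. Scanned 20 to 110 °C at 1 °C/min in 10 mM HEPES pH 7.5, 0.5 mM EDTA, 2 mM β-mercaptoethanol and 1% DMSO, with 18 µM (1.0 mg/mL) enzyme and 50 µM test compound. hSHMT1 used 100 mM NaCl and no PLP; hSHMT2 used 200 mM NaCl and 50 µM PLP. Non-two-state denaturation model fitted.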

hSHMT2 [2] = biological target: T2, hSHMT2 (Homo sapiens, UniProt P34897); experiment: Isothermal titration calorimetry; assay type: binding
T2 sequence (P34897 30-504): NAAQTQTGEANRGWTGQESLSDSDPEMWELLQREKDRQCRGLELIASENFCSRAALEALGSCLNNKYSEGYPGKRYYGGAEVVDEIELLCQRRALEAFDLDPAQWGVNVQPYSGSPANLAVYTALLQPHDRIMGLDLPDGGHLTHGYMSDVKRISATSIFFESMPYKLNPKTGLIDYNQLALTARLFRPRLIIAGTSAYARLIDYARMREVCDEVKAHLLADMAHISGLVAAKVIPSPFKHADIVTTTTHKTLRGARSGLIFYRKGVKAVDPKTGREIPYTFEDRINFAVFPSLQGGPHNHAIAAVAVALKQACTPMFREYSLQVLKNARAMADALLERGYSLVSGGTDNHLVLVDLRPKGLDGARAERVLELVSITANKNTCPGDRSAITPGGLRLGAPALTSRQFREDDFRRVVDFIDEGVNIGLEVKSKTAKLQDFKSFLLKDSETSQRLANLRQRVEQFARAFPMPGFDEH
Procedure, shortened: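 Purified His6-hSHMT2 (28.9 µM) in the cell was titrated with 300 µM test compound from the syringe at 37 °C, stirring 750 rpm. One small initial injection, then 12 injections at 180 s intervals; thermodynamic parameters were calculated from the titration.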

hSHMT2 E98L = biological target: T3, hSHMT2 E98L (Homo sapiens, UniProt P34897, E98L); experiment: Surface plasmon resonance binding of Gly-DCA to mutant hSHMT2 E98L; settings: SPR, 25°C
T3 sequence (P34897 30-504 E98L): T2 sequence (P34897 30-504) with E69L
Procedure, shortened: (§2)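 Wild-type or mutant His6-hSHMT2 was captured on an NTA sensor chip in each cycle. Analyte (test compound) was run at 0.8, 0.4, 0.2, 0.1, 0.05 and 0.025 µM in 10 mM HEPES pH 7.5, 200 mM NaCl, 2 mM β-mercaptoethanol, 50 µM PLP, 0.01% Tween 20 and 5% DMSO. Contact 30 s, dissociation 300 s; Scatchard-derived Kd.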

hSHMT2 [3] = biological target: T2, hSHMT2; experiment: Differential scanning calorimetry; assay type: binding; settings: DSC, 50 μM Gly-DCA, 18 μM hSHMT2, 50 μM PLP; Tm without ligand 65.1°C
Procedure, shortened: as §1

hSHMT2 R425A = biological target: T4, hSHMT2 R425A (Homo sapiens, UniProt P34897, R425A); experiment: Surface plasmon resonance binding of Gly-DCA to mutant hSHMT2 R425A; settings: SPR, 25°C
T4 sequence (P34897 30-504 R425A): T2 sequence (P34897 30-504) with R396A
Procedure, shortened: as §2

hSHMT1 [4] = biological target: T1, hSHMT1; settings: ITC, ref Nonaka et al., 2019, cited from earlier work
hSHMT1 E75L = biological target: T5, hSHMT1 E75L (Homo sapiens, UniProt P34896, E75L); experiment: Surface plasmon resonance binding of Gly-DCA to mutant hSHMT1 E75L
T5 sequence (P34896 1-483 E75L): T1 sequence (P34896 1-483) with E75L
Procedure, shortened: (§3)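 His6-hSHMT1, wild type or point mutant, was captured fresh on an NTA sensor chip each cycle. Contact 30 s, dissociation 300 s; Kd by Scatchard analysis.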

hSHMT2 WT = biological target: T6, hSHMT2 WT (Homo sapiens, UniProt P34897); experiment: Surface plasmon resonance binding of Gly-DCA to hSHMT2 WT
T6 sequence (P34897 30-504): T2 sequence (P34897 30-504)
Procedure, shortened: as §2

hSHMT1 R402A = biological target: T7, hSHMT1 R402A (Homo sapiens, UniProt P34896, R402A); experiment: Surface plasmon resonance binding of Gly-DCA to mutant hSHMT1 R402A; settings: SPR, 25°C
T7 sequence (P34896 1-483 R402A): T1 sequence (P34896 1-483) with R402A
Procedure, shortened: as §3

hSHMT1 WT = biological target: T8, hSHMT1 WT (Homo sapiens, UniProt P34896); experiment: Surface plasmon resonance binding of Gly-DCA to hSHMT1 WT
T8 sequence (P34896 1-483): T1 sequence (P34896 1-483)
Procedure, shortened: as §3

hSHMT2 [5] = biological target: T2, hSHMT2; experiment: Inhibition assay of Ser-Gly conversion; assay type: biochemical
[6] = ITC, 37°C, pH 7.5, 200 mM NaCl, 50 μM PLP

For `CC(CCC(=O)NCC(=O)O)C1CCC2C3CCC4CC(O)CCC4(C)C3CC(O)C12C` (stereo not shown) [Gly-DCA, glycodeoxycholic acid], the “Tm of hSHMT1 w/ Gly-DCA” value (hSHMT1 [1]) was 78.8 °C, the Kd (hSHMT2 [2]) was 0.25 µM and the “hSHMT2 N (stoichiometry, binding ratio)” value (hSHMT2 [2]; ITC, 37°C) was 0.83. For the same molecule, the “hSHMT2 ΔG” value (hSHMT2 [2]; [6]) was -9.4 kcal/mol, the “hSHMT2 ΔH” value (hSHMT2 [2]; [6]) was -8.6 kcal/mol and the “hSHMT2 −TΔS” value (hSHMT2 [2]; [6]) was -0.8 kcal/mol. The “binding affinity for hSHMT2 E98L” value (hSHMT2 E98L) was “too weak to quantitate”, the “Tm of hSHMT2 w/ Gly-DCA” value (hSHMT2 [3]) was 77.4 °C and the “binding affinity for hSHMT2 R425A” value (hSHMT2 R425A) was “too weak to quantitate”. For the same molecule, the “hSHMT1 ΔG” value (hSHMT1 [4]; 100 mM NaCl, 0 µM PLP) was -7.4 kcal/mol, the “hSHMT1 ΔH” value (hSHMT1 [4]; 100 mM NaCl, 0 µM PLP) was -2.2 kcal/mol and the “hSHMT1 −TΔS” value (hSHMT1 [4]; 100 mM NaCl, 0 µM PLP) was -5.2 kcal/mol. The “hSHMT1 N (stoichiometry, binding ratio)” value (hSHMT1 [4]) was 1.06, the Kd (hSHMT1 [4]; read-out: hSHMT1 Kd, 100 mM NaCl, 0 µM PLP) was 5.7 µM and the Kd (hSHMT1 E75L) was 73.5 µM. For the same molecule, the Kd (hSHMT2 WT) was 0.064 µM, the “binding affinity for hSHMT1 R402A” value (hSHMT1 R402A) was “too weak to quantitate” and the Kd (hSHMT1 WT) was 7.6 µM.
For `C[C@H](CCC(=O)NCCS(=O)(=O)O)[C@H]1CC[C@H]2[C@@H]3CC[C@@H]4C[C@H](O)CC[C@]4(C)[C@H]3CC[C@]12C` [Tau-LCA, taurolithocholic acid], the IC50 (hSHMT2 [5]) was 2.6 µM.
